Source: PubChem BioAssay (several laboratories)
ATG4B inhibitor: inhibitors of human ATG4B cysteine protease; ATG4B cleavage of LC3-PLA2, NBD-HPC fluorescence, 1 h; inhibition, % at 8.33 µM; actives 0.51% (n = 340,000); AID 504462; in the data active means inhibition above about 40%
SIAE primary: blocks human sialic acid acetylesterase; AID 1053197; SIAE FP-Rh probe binding, fluorescence polarization; inhibition, % at 9.66 µM; actives 0.69% (n = 370,000);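 active means inhibition above a cutoff: mean of compounds within the control limits plus 3 SD of those, cut at about 17% in these data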;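 further: 0% = plate median of compound wells and 100% = probe without SIAE protein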
PRMT1 FP inh: inhibitors of human PRMT1 | recombinant PRMT1, activity-based probe fluorescence polarization | AID 652257 | inhibition, % at 2.79 µM | actives 1.3% (n = 370,000);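 active means inhibition above about 21% made by adding two undisclosed values, limit read from the data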
mABHD4 FP: inhibitors of mouse ABHD4. Q8VD66. purified mABHD4, FP-Rh probe fluorescence polarization. inhibition, % at 8.92 µM. actives 0.54% (n = 370,000);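 active means inhibition exceeding the mean over every tested compound plus 3 SD, cut at about 30% in these data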;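 further: 0% = plate median of compound wells and 100% = S159A mutant with DMSO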
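Test system: mouse ABHD4 enzyme, wild type. Reagent: FP-Rh fluorescent activity-based probe, added after compound pre-incubation. Timing: pre-incubation 45 min, probe exposure 60 min, at 25 °C. Technique: FP readout, ex 525 nm / em 598 nm. Benchmarks: high control S159A mutant with DMSO, low control median of compound wells.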
TCR-CD3 inh: blocks the human TCR-CD3 interaction | AID 651800 | TAMRA-labeled TCR probe fluorescence, biochemical | actives 0.37% (n = 360,000) | inhibition, % at 9.4 µM;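 further: recombinant mutant TCR 2C K166C tagged with TAMRA read by polarization; 0% = receptor in buffer alone and 100% = receptor with positive control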
HTRA1 inhibitor: blocks human HTRA1 serine peptidase. Q92743. actives 0.5% (n = 340,000). inhibition, % at 5.96 µM. recombinant HTRA1, FP-rhodamine activity-based probe, fluorescence polarization; in the data active means inhibition above about 36%;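 further: 0% = enzyme with DMSO and 100% = wells lacking enzyme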
Target sequence (Q92743 whole entry, looked up): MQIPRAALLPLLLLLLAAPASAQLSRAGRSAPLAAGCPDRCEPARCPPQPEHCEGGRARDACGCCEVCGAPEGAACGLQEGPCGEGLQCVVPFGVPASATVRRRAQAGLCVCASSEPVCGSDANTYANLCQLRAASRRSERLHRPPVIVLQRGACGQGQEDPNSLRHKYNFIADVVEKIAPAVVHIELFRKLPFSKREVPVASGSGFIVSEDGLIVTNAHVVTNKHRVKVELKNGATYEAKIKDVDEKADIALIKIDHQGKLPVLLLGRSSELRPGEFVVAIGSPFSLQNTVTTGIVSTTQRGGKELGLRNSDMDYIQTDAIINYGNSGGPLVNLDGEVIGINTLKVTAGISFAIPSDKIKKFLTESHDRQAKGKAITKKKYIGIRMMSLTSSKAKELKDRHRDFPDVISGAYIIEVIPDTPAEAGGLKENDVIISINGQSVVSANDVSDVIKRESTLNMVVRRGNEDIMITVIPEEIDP
BSA TAMRA ctr: BSA probe counter-screen for TCR-CD3 inhibitors | shares compounds with TCR-CD3 inh | AID 652035 | TAMRA-labeled BSA probe fluorescence counterscreen | inhibition, % at 9.4 µM | actives 10% (n = 1,200); in the data active means inhibition above about 23%;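 further: 0% = buffer low control and 100% = reference high control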
TCR-CD3 inh conf: confirmation of human TCR-CD3 interaction inhibitors. actives 48% (n = 1,200). inhibition, % at 9.4 µM. TAMRA-labeled TCR probe fluorescence binding assay. AID 652036. shares compounds with TCR-CD3 inh
Active calls of the source: *; . = not tested or not shown; + = active, no number. The list is not random: actives were taken first. Their share in the collection is about 2.9%. Unless noted, no stated cut-off is given here; in the data, active means inhibition above about 19%; inactive means the rest.

SMILES	ATG4B inhibitor	SIAE primary	PRMT1 FP inh	mABHD4 FP	TCR-CD3 inh	HTRA1 inhibitor	BSA TAMRA ctr	TCR-CD3 inh conf
CCCNC(=O)C(Cc1ccccc1)NC(=O)c1ccc(C(F)(F)F)cc1 (centres undefined)	4.4	-1.7	-1.4	5.0	22.1*	-3.5	-2.4	4.2
O=C(NN1C(=O)/C(=C/c2cccc(O)c2)SC1=S)c1ccccc1O	2.2	-1.1	9.0	3.4	27.9*	5.5	-17.4	17.1
CSc1nc(-c2cccs2)c(C#N)c(=O)[nH]1	-12.4	-0.7	-0.4	-3.9	5.4	4.4	.	.
Cc1ccccc1NS(=O)(=O)c1ccc(C(=O)NCC2(N3CCOCC3)CCCCC2)cc1	-6.8	-5.3	-6.0	0.1	27.3*	-5.2	5.0	6.5
Cc1noc(C)c1COc1ccc(C(=O)NNC(=O)c2ccccc2O)cc1	3.8	11.0	-0.8	5.0	25.0*	24.6	-1.1	26.2*
CCc1cccc(CC)c1NC(=O)COC(=O)c1cccc(S(=O)(=O)N2CCc3ccccc3C2)c1	4.2	0.7	-0.9	1.3	1.2	2.5	.	.
CCOC(=O)[C@]12CCCCC/C=C\1N(CCc1ccc(Cl)cc1)C(=O)[C@H]2CC(=O)N1CCCCC1	.	0.7	2.1	5.2	.	.	.	.
Cc1cc(C)n2c(Nc3ccc4c(c3)OCCO4)c(-c3ccccn3)nc2n1	.	7.9	11.3	14.7	6.2	.	.	.
CC(OC(=O)c1ccc(NC(=O)CC#N)cc1)C(=O)Nc1nc(-c2ccccc2)cs1 (centres undefined)	-14.6	-39.0	1.0	-11.6	35.2*	-39.8	-0.5	12.5
COc1cc2oc3ccccc3c(=O)c2cc1OC	-6.5	.	.	.	.	-0.5	.	.
CN(C)S(=O)(=O)c1cccc(NC(=O)COC(=O)c2cccc(S(=O)(=O)N3CCc4ccccc4C3)c2)c1	-6.5	-7.0	-0.4	-42.7	42.1*	-32.2	25.9*	54.5*
O=C(Nc1ccc2c(c1)OCO2)C1COc2ccccc2O1 (centres undefined)	-4.5	6.8	-0.7	-0.6	48.2*	3.9	-0.9	-1.6
CCCCCCCCN1C(=O)[C@@H](CC(=O)NCc2cccc3ccccc23)C[C@@]2(C(=O)OC)C1=C[C@H](C(C)C)O[C@@H]2C1CC1	.	-9.0	-1.2	-3.5	.	.	.	.
Cc1ccc(NC(=O)NNC(=O)c2cc3ccccc3cc2O)cc1	-0.3	1.6	-5.2	-3.9	31.7*	18.0	-1.5	21.0*
Cc1cc(C)n(Cc2ccc(C(=O)N/N=C/c3ccc(-c4ccc([N+](=O)[O-])cc4)o3)o2)n1	-2.5	-1.1	-0.6	2.3	19.3*	4.8	-5.2	28.1*
CC(=O)c1ccc(NC(=O)c2cc(Cl)nc3ccccc23)cc1	-5.9	-2.8	1.3	-12.4	62.0*	-19.6	-1.5	-0.8
CCOC(=O)C1(Cc2ccccc2)CCN(Cc2ccc(C)cc2)CC1	.	5.1	-2.5	1.6	.	.	.	.
O=C(NNC(=O)c1cc(Cl)ccc1O)c1cccc(S(=O)(=O)N2CCOCC2)c1	-5.0	13.3	0.6	16.9	43.2*	21.1	-11.0	31.3*
CC(=O)NC1CCCCN(Cc2ccc(Cl)cc2)C1=O (centres undefined)	.	4.3	-7.9	-3.0	.	.	.	.
COc1ccc(N(CC(=O)Nc2ccc(F)c(F)c2)S(=O)(=O)c2c(C)n[nH]c2C)cc1	8.6	-7.5	-0.3	0.1	28.4*	-13.1	0.1	2.6
CC1NC(=S)N(Cc2ccccc2)C1=O (centres undefined)	2.5	4.3	-0.7	1.0	22.4*	4.3	1.4	16.3
O=C(Nc1ccc2ncccc2c1)c1cc(-c2ccc(Cl)cc2)nc2ccccc12	.	0.5	-2.0	0.4	.	.	.	.
CCNc1nc(NC(C)C)nc(N(C#N)CC(=O)OC)n1	-14.8	4.9	1.5	-8.4	22.0*	3.0	4.2	3.7
COc1ccc(-c2cc(C(=O)OCC(=O)c3c(N)n(C)c(=O)n(C)c3=O)c3ccccc3n2)cc1	-3.7	-10.0	-4.7	1.8	0.3	-0.8	.	.
O=C(NNC(=O)c1cccc(-n2cccc2)c1)c1ccccc1	3.0	2.4	4.2	-6.0	-0.2	3.8	.	.
SMILES	ATG4B inhibitor	SIAE primary	PRMT1 FP inh	mABHD4 FP	TCR-CD3 inh	HTRA1 inhibitor	BSA TAMRA ctr	TCR-CD3 inh conf
CC(C)C[C@H]1COc2cc(N3CCCC3)ccc2S(=O)(=O)N1C	.	-4.6	-4.4	9.4	.	.	.	.
COc1cc(NC(=O)C2CCCN(S(=O)(=O)c3ccc(Cl)s3)C2)cc(OC)c1 (centres undefined)	.	-9.6	0.9	-20.2	.	.	.	.
O=C(NCC(O)c1ccc([N+](=O)[O-])cc1)C1=COCCO1 (centres undefined)	0.3	1.7	1.0	0.0	+	0.6	0.3	1.4
CC(CCc1ccccc1)NC(=O)COC(=O)c1ccc(NC(=O)CC#N)cc1 (centres undefined)	-1.0	-35.3	0.1	-6.0	29.7*	-20.6	1.7	2.8
O=C(NN=C1CCCC1)c1ccccc1O	-9.6	8.1	-2.2	6.7	22.5*	13.2	-14.8	15.3
COc1ccc(CN2C[C@]3(C=C4CCCCC4n4c(=O)n(-c5ccccc5)c(=O)n43)N=C2NC(=O)c2ccccc2)c(OC)c1 (some centres undefined)	.	4.7	-0.5	-3.5	.	.	.	.
O=C(Nc1ccc(S(=O)(=O)N2CCOCC2)cc1)c1ccc2c(c1)S(=O)(=O)c1ccccc1C2=O	-1.7	-13.5	2.7	0.2	0.3	0.1	.	.
O=C(NNC(=S)NC(=O)c1ccccc1[N+](=O)[O-])c1ccccc1O	-1.2	-0.4	5.4	19.5	18.1	.	.	.
COc1ccccc1-c1nnc(SCC(=O)N2CCCC2)o1	-4.0	7.6	-3.2	1.1	21.1*	-7.6	0.9	18.6
COc1ccc(S(=O)(=O)N2CCN(CC(=O)c3ccc(O)c(O)c3)CC2)cc1	-9.0	10.9	13.8	14.8	24.9*	19.0	-4.0	18.0
COc1ccc(NS(=O)(=O)c2cccc(C(=O)NNC(=O)c3ccccc3O)c2)cc1	4.1	-2.0	1.8	16.4	27.6*	19.6	-15.5	16.5
O=[N+]([O-])c1ccccc1S(=O)(=O)NC1CCCCCCC1	9.3	-2.5	0.0	-3.0	-2.6	2.6	.	.
COc1ccc(NC(=O)CSc2ncnc3sc(C)cc23)cc1	-9.3	-2.6	1.4	-3.3	2.6	-7.8	.	.
COc1ccc(-c2cn(-c3ccc(Cl)cc3)c3[n+]2CCCCC3)cc1	0.3	5.7	-0.9	-2.9	33.8*	0.3	-5.9	0.5
O=C(O)C1CSC(c2ccncc2)N1 (centres undefined)	3.2	.	.	.	.	-4.9	.	.
COc1ccc(C(=O)NNC(=O)COc2ccc(Cl)cc2)c(OC)c1	5.3	10.2	-2.6	-0.8	25.1*	17.5	-20.5	24.1*
O=C(NNC(=O)C1COc2ccccc2O1)c1ccccc1O (centres undefined)	2.1	7.5	0.8	5.9	28.7*	21.0	-11.8	24.8*
c1coc(CSSCc2ccco2)c1	-4.4	1.9	49.1*	27.8	20.3*	22.5	3.8	6.0
CN(C)S(=O)(=O)c1cccc(NC(=O)COC(=O)c2cn(-c3ccccc3)nc2-c2ccccc2)c1	-4.4	-99.3	0.8	-61.3	30.9*	-78.8	9.6	9.1
